Reference: ChEMBL document CHEMBL1687781, “Comparative biochemical and computational study of the role of naturally occurring mutations at Ambler positions 104 and 170 in GES β-lactamases” (Antimicrob Agents Chemother, 2010)
Values after ≈ are worked out from the molar mass of the structure shown.

Assays:
Escherichia coli [1] = experiment: Antimicrobial activity against Escherichia coli DH5[alpha] transformed with pAC-ges1 plasmid encoding Beta-lactamase GES-2 E104, N170 mutant by Etest method; type: functional
Escherichia coli [2] = experiment: Antimicrobial activity against Escherichia coli DH5[alpha] by Etest method; type: functional
Escherichia coli [3] = experiment: Antimicrobial activity against Escherichia coli DH5[alpha] transformed with pAC-ges1 plasmid encoding Beta-lactamase GES-7 K104, G170 mutant by Etest method; type: functional
[4] = Ratio of Kcat to Km for Beta-lactamase GES-6 K104, S170 mutant
Method in brief: (§1)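 Purified GES enzymes, released by mild sonication in 20 mM Tris pH 8.0, then Q-Sepharose and S-Sepharose chromatography, >95% pure by SDS-PAGE, in 50 mM KPi pH 7.6. Protein measured by Bradford. β-Lactam substrates hydrolysed at various concentrations, 25°C, in 50 mM NaCl, 50 mM MOPS pH 7.0.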

[5] = Activity of Beta-lactamase GES-7 K104, G170 mutant; method in brief: as §1
[6] = Ratio of Kcat to Km for Beta-lactamase GES-2 E104, N170 mutant; method in brief: as §1
[7] = Ratio of Kcat to Km for Beta-lactamase GES-1 E104, G170 mutant; method in brief: as §1
Escherichia coli [8] = experiment: Antimicrobial activity against Escherichia coli DH5[alpha] transformed with pAC-ges1 plasmid encoding Beta-lactamase GES-13 K104, N170 mutant by Etest method; type: functional
[9] = Activity of Beta-lactamase GES-5 E104, S170 mutant; method in brief: as §1
Escherichia coli [10] = experiment: Antimicrobial activity against Escherichia coli DH5[alpha] transformed with pAC-ges1 plasmid encoding Beta-lactamase GES-5 E104, S170 mutant by Etest method; type: functional
[11] = Activity of Beta-lactamase GES-13 K104, N170 mutant; method in brief: as §1
Escherichia coli [12] = experiment: Antimicrobial activity against Escherichia coli DH5[alpha] transformed with pAC-ges1 plasmid encoding Beta-lactamase GES-6 K104, S170 mutant by Etest method; type: functional
[13] = Ratio of Kcat to Km for Beta-lactamase GES-7 K104, G170 mutant; method in brief: as §1
[14] = Activity of Beta-lactamase GES-6 K104, S170 mutant; method in brief: as §1
[15] = Activity of Beta-lactamase GES-1 E104, G170 mutant; method in brief: as §1
[16] = Activity of Beta-lactamase GES-2 E104, N170 mutant; method in brief: as §1
[17] = Ratio of Kcat to Km for Beta-lactamase GES-13 K104, N170 mutant; method in brief: as §1
[18] = Ratio of Kcat to Km for Beta-lactamase GES-5 E104, S170 mutant; method in brief: as §1
Escherichia coli [19] = experiment: Antimicrobial activity against Escherichia coli DH5[alpha] transformed with pAC-ges1 plasmid encoding Beta-lactamase GES-1 E104, G170 mutant by Etest method; type: functional
[20] = Inhibition of Beta-lactamase GES-6 K104, S170 mutant preincubated for 5 mins before substrate addition using cephalothin substrate by spectrophotometry
[21] = Inhibition of Beta-lactamase GES-13 K104, N170 mutant preincubated for 5 mins before substrate addition using cephalothin substrate by spectrophotometry
[22] = Inhibition of Beta-lactamase GES-1 E104, G170 mutant preincubated for 5 mins before substrate addition using cephalothin substrate by spectrophotometry
[23] = Inhibition of Beta-lactamase GES-5 E104, S170 mutant preincubated for 5 mins before substrate addition using cephalothin substrate by spectrophotometry
[24] = Inhibition of Beta-lactamase GES-7 K104, G170 mutant preincubated for 5 mins before substrate addition using cephalothin substrate by spectrophotometry
[25] = Inhibition of Beta-lactamase GES-2 E104, N170 mutant preincubated for 5 mins before substrate addition using cephalothin substrate by spectrophotometry
Escherichia coli [26] = experiment: Antimicrobial activity against Escherichia coli DH5[alpha] transformed with pAC-ges1 plasmid encoding Beta-lactamase GES-6 K104, S170 mutant in presence of at 2 ug/ml clavulanic acid by Etest method; type: functional
Escherichia coli [27] = experiment: Antimicrobial activity against Escherichia coli DH5[alpha] transformed with pAC-ges1 plasmid encoding Beta-lactamase GES-1 E104, G170 mutant in presence of at 2 ug/ml clavulanic acid by Etest method; type: functional
Escherichia coli [28] = experiment: Antimicrobial activity against Escherichia coli DH5[alpha] transformed with pAC-ges1 plasmid encoding Beta-lactamase GES-7 K104, G170 mutant in presence of at 2 ug/ml clavulanic acid by Etest method; type: functional
Escherichia coli [29] = experiment: Antimicrobial activity against Escherichia coli DH5[alpha] transformed with pAC-ges1 plasmid encoding Beta-lactamase GES-2 E104, N170 mutant in presence of at 2 ug/ml clavulanic acid by Etest method; type: functional
Method in brief: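 MIC read by Etest per the manufacturer's instructions. Host was E. coli DH5α carrying the bla_GES gene cloned into the chloramphenicol- and tetracycline-resistant vector pACYC184, with the high-copy plasmid pBC-ges1 as the gene source. The inhibitor was held at a fixed 2 μg/ml.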

Escherichia coli [30] = experiment: Antimicrobial activity against Escherichia coli DH5[alpha] in presence of at 2 ug/ml clavulanic acid by Etest method; type: functional
Escherichia coli [31] = experiment: Antimicrobial activity against Escherichia coli DH5[alpha] transformed with pAC-ges1 plasmid encoding Beta-lactamase GES-5 E104, S170 mutant in presence of at 2 ug/ml clavulanic acid by Etest method; type: functional
Escherichia coli [32] = experiment: Antimicrobial activity against Escherichia coli DH5[alpha] transformed with pAC-ges1 plasmid encoding Beta-lactamase GES-13 K104, N170 mutant in presence of at 2 ug/ml clavulanic acid by Etest method; type: functional

Row | Compound | MIC (Escherichia coli [1]) | MIC (Escherichia coli [2]) | MIC (Escherichia coli [3]) | MIC (Escherichia coli [8]) | MIC (Escherichia coli [10]) | MIC (Escherichia coli [12]) | MIC (Escherichia coli [19]) | IC50 [20] | IC50 [21] | IC50 [22] | IC50 [23] | IC50 [25] | also measured
1 | CC(C)(O/N=C(\C(=O)N[C@@H]1C(=O)N2C(C(=O)[O-])=C(C[n+]3ccccc3)CS[C@H]12)c1csc(N)n1)C(=O)O [CEFTAZIDIME] | 0.5 µg/mL (≈ 0.915 µM) | 0.12 µg/mL (≈ 0.22 µM) | > 256 µg/mL | 32 µg/mL (≈ 58.5 µM) | 0.75 µg/mL (≈ 1.37 µM) | 4 µg/mL (≈ 7.32 µM) | 8 µg/mL (≈ 14.6 µM) | – | – | – | – | – | kcat/Km [4]: 63000 M⁻¹ s⁻¹; Km [5]: 69.2 µM; kcat [5]: 132 s⁻¹; kcat/Km [6]: 2000 M⁻¹ s⁻¹; kcat/Km [7]: 77000 M⁻¹ s⁻¹; Km [9]: 135 µM; kcat [9]: 0.24 s⁻¹; Km [11]: 229 µM; kcat [11]: 30.4 s⁻¹; kcat/Km [13]: 1.9e+06 M⁻¹ s⁻¹; Km [14]: 149 µM; kcat [14]: 9.3 s⁻¹; Km [15]: 137 µM; kcat [15]: 10.5 s⁻¹; Km [16]: 98.2 µM; kcat [16]: 0.21 s⁻¹; kcat/Km [17]: 130000 M⁻¹ s⁻¹; kcat/Km [18]: 2000 M⁻¹ s⁻¹
2 | O=C(O)[C@H]1/C(=C/CO)O[C@@H]2CC(=O)N21 [CLAVULANIC ACID] | – | – | – | – | – | – | – | 1700 nM | 90 nM | 100 nM | 500 nM | 80 nM | IC50 [24]: 800 nM
3 | C[C@@H](O)[C@H]1C(=O)N2C(C(=O)O)=C(SCCNC=N)C[C@H]12 [IMIPENEM ANHYDROUS] | 0.5 µg/mL (≈ 1.67 µM) | 0.064 µg/mL (≈ 0.214 µM) | 0.125 µg/mL (≈ 0.418 µM) | 0.25 µg/mL (≈ 0.835 µM) | 1.5 µg/mL (≈ 5.01 µM) | 0.5 µg/mL (≈ 1.67 µM) | 0.25 µg/mL (≈ 0.835 µM) | – | – | – | – | – | kcat/Km [4]: 42000 M⁻¹ s⁻¹; kcat/Km [6]: 20000 M⁻¹ s⁻¹; kcat/Km [7]: 5000 M⁻¹ s⁻¹; Km [9]: 1.27 µM; kcat [9]: 0.332 s⁻¹; Km [11]: 3.1 µM; kcat [11]: 0.009 s⁻¹; Km [14]: 3.92 µM; kcat [14]: 0.166 s⁻¹; Km [15]: 1.2 µM; kcat [15]: 0.006 s⁻¹; Km [16]: 0.87 µM; kcat [16]: 0.016 s⁻¹; kcat/Km [17]: 3000 M⁻¹ s⁻¹; kcat/Km [18]: 260000 M⁻¹ s⁻¹
4 | C[C@@H](O)[C@H]1C(=O)N2C(C(=O)O)=C(S[C@@H]3CN[C@H](C(=O)N(C)C)C3)[C@H](C)[C@H]12 [MEROPENEM] | 0.032 µg/mL (≈ 0.0834 µM) | 0.008 µg/mL (≈ 0.0209 µM) | 0.016 µg/mL (≈ 0.0417 µM) | 0.023 µg/mL (≈ 0.06 µM) | 0.094 µg/mL (≈ 0.245 µM) | 0.047 µg/mL (≈ 0.123 µM) | 0.016 µg/mL (≈ 0.0417 µM) | – | – | – | – | – | –
5 | CC1(C)[C@H](C(=O)O)N2C(=O)C[C@H]2S1(=O)=O [SULBACTAM] | – | – | – | – | – | – | – | 8000 nM | 300 nM | 1500 nM | 4500 nM | 500 nM | –
6 | C[C@]1(Cn2ccnn2)[C@H](C(=O)O)N2C(=O)C[C@H]2S1(=O)=O [TAZOBACTAM] | – | – | – | – | – | – | – | 500 nM | 40 nM | 30 nM | 500 nM | 30 nM | IC50 [24]: 60 nM
7 | CC1(C)S[C@@H]2[C@H](NC(=O)[C@H](C(=O)O)c3ccsc3)C(=O)N2[C@H]1C(=O)O [TICARCILLIN] | > 256 µg/mL | 4 µg/mL (≈ 10.4 µM) | > 256 µg/mL | > 256 µg/mL | > 256 µg/mL | > 256 µg/mL | > 256 µg/mL | – | – | – | – | – | MIC (Escherichia coli [26]): > 256 µg/mL; MIC (Escherichia coli [27]): 6 µg/mL; MIC (Escherichia coli [28]): > 256 µg/mL; MIC (Escherichia coli [29]): 1.5 µg/mL; MIC (Escherichia coli [30]): 4 µg/mL; MIC (Escherichia coli [31]): 16 µg/mL; MIC (Escherichia coli [32]): 8 µg/mL
